Screening data deposited in PubChem by several laboratories.
This is a sample that favours compounds with a hit; in the whole collection about 1.3% have one here.
CSN inh: CSN deneddylation inhibition; AID 651999; 360,000 tested, 0.38% active; inhibition, % at 12.5 µM; Purified CSN, SCF-Nedd8-OG deneddylation, fluorescence polarization;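 active = pattern-corrected inhibition above about 35%, with an unprinted fluorescence ratio check between 0.5 and 1.5, limit read from the data, passing the limit was not always enough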
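Detection – fluorescence polarization · System – HEK293T-derived human Csn5 enzyme · Controls – substrate-only high control, full reaction low control · Timing – 90 min, room temperature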
HNF4A DNA FP: change in binding of human HNF4 alpha to DNA. P41235. HNF4a-FITC DNA binding, fluorescence polarization, 1 h. activity change, % at 10 µM. 360,000 tested, 0.3% active; in the data active = activity change above about 30%, passing the limit was not always enough
Xi reactivation: activators of X-chromosome reactivation in mouse fibroblasts; 360,000 tested, 0.055% active; XiGFP mouse fibroblasts, % GFP-positive cells imaging, 3 d; cells co-treated with 5-aza-dC sensitizer; scaled so ellipticine positive control = 100%; activation, % at 7.58 µM;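 active = mean normalized replicate activation at least 10% and every replicate at or above 10%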
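System: 68-5-11 XiGFP fibroblast line; Timing: 3 days compound exposure; Compound dosing: one concentration, pinned; Benchmarks: positive control ellipticine, 6 µM final; Buffer or medium: DMEM containing 5-aza-dC.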
TPT1 inhibitor: inhibitors of Candida albicans tRNA 2'-phosphotransferase TPT1. inhibition, % at 5 µM. recombinant caTPT1, FP RNA substrate dephosphorylation. 300,000 tested, 0.81% active;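 active = inhibition above the mean of all tested compounds plus 3 SD, set per screening campaign, cut at about 24% in these data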
aDG glyco act: alpha-DG glycosylation activation; Pro5-aDG cells, alpha-DG glycosylation AlphaScreen (IIH6); 0% Pro5, 100% B10-LARGE cell signal; activation, % at 10 µM; 360,000 tested, 0.22% active; AID 624168;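 active = activation of at least 8% versus controls, or a plate z-score of at least 8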;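 also: Pro5 are CHO cells carrying HIG-tagged alpha-DG that lacks glycosylation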
Rpn11 inh: Rpn11 (human) deubiquitinase inhibition. O00487. human 26S proteasome, Ub4-pepOG fluorescence polarization; 20S core pre-blocked with epoxomicin. inhibition, % at 20 µM. 360,000 tested, 0.59% active. AID 588493;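 active = inhibition at 20 µM, scaled to each plate's controls, above about 33%, limit read from the data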
Rpn11 confirm: confirmation of human proteasome Rpn11 inhibitors; purified human 26S proteasome, Ub4-pepOG fluorescence polarization; proteasome pretreated with epoxomicin; inhibition, % at 20 µM; 1,900 tested, 29% active; shares compounds with Rpn11 inh
MMP-2 counter-1: MMP-2 (human) inhibition counter-screen; shares compounds with Rpn11 inh; recombinant MMP-2, FRET peptide cleavage fluorescence; inhibition, % at 20 µM; 1,900 tested, 4% active;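 also: human MMP-2 activated beforehand with APMA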
Thrombin inh: blocks bovine thrombin, flagging nonselective RPN11 hits; shares compounds with Rpn11 inh; inhibition, % at 20 µM; bovine thrombin cleavage of Ub4-pepOG, fluorescence polarization; 1,900 tested, 13% active;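 active = mean inhibition at least 40% at 20 µM, or signal 3 deviations below plate average, so some actives read negative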
aDG glyco conf: confirmation of alpha dystroglycan glycosylation activators. shares compounds with aDG glyco act. Pro5-aDG cells, alpha-DG glycosylation, IIH6 AlphaLISA; scaled to LARGE-overexpressing B10 cells as 100%. activation, % at 10 µM (by protocol). 600 tested, 17% active. AID 651671;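 active = activation of at least 7% in one or more replicates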;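 also: cells exposed to compound for two days before detection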
CSN deneddyl val: Csn5 (human) deneddylation inhibition, single-concentration validation | shares compounds with CSN inh | Csn5 deneddylation of SCF-Nedd8OG, fluorescence polarization, 90 min | inhibition, % at 16.6 µM | 540 tested, 62% active | AID 720654; in the data active = inhibition above about 50%
MMP-2 counter-2: blocks human MMP-2 in a CSN deneddylation counter-screen | shares compounds with CSN inh | recombinant MMP-2, FRET substrate fluorescence, 60 min | inhibition, % at 16.6 µM | 540 tested, 33% active | AID 720655;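 active = corrected plate-normalized z-score of 5 or more, or -5 or less, or inhibition of 15% or more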
Thrombin counter: counter-screen for CSN deneddylation inhibitors: bovine thrombin inhibition. shares compounds with CSN inh. bovine thrombin cleavage of Ub4-pepOG, fluorescence polarization. inhibition, % at 16.6 µM. 540 tested, 49% active. AID 720656;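 active = inhibition at or above a set limit, with a fluorescence interference ratio between 0.5 and a set maximum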
A number is an active result; 0 = inactive; - = no result shown; + = active, no number. Rule as the data show it, unless noted: active = inhibition above about 40%; inactive = the rest.

SMILES | CSN inh | HNF4A DNA FP | Xi reactivation | TPT1 inhibitor | aDG glyco act | Rpn11 inh | Rpn11 confirm | MMP-2 counter-1 | Thrombin inh | CSN deneddyl val | MMP-2 counter-2 | Thrombin counter | others
COc1cc(/C=C2\SC(=S)N(Nc3ccccc3)C2=O)ccc1O | 46 | 37 | 0 | 0 | 0 | 112 | 72 | 0 | 101 | 85 | 0 | 56
COc1ccc(Br)cc1/C=c1\sc2nc(-c3ccco3)nn2c1=O | 41 | 0 | - | 0 | 0 | 91 | 0 | 0 | 0 | 70 | 0 | 0
O=C(O)C[C@@H]1CC[C@H](NC(=O)c2ccccc2F)[C@H](CO)O1 | - | - | 0 | - | - | - | - | - | - | - | - | -
CC[n+]1ccccc1/C=C/c1ccc(N(C)C)cc1 | 38 | 50 | 0 | - | 0 | 96 | 84 | 0 | 88 | 65 | -73 | 46
Cc1noc(C)c1S(=O)(=O)Nc1ccc2c(c1)CC(=O)N([C@H](C)CO)C[C@H](C)[C@H](CN(C)S(=O)(=O)c1c(C)noc1C)O2 | - | - | 0 | - | - | - | - | - | - | - | - | -
S=c1[nH]nc(-c2cc(-c3ccccc3)n[nH]2)n1/N=C/c1ccc(Br)s1 | 36 | 0 | 0 | 0 | 0 | + | 91 | 0 | 49 | 82 | 21 | 0
O=C(O)CN1C(=O)/C(=C\c2ccc(OC(=O)c3ccco3)cc2)SC1=S | 54 | 73 | 0 | 0 | 0 | 122 | 96 | 0 | 68 | 82 | 0 | 68
C/C=C/c1ccc2c(c1)[C@@H]1[C@@H](CCN1S(=O)(=O)c1ccccc1OC)[C@H](CO)N2C | - | - | 0 | - | - | - | - | - | - | - | - | -
COc1ccc2c3c([nH]c2c1)[C@H](CO)N(C)CC31CN(C(=O)Nc2c(C)noc2C)C1 | - | - | 0 | - | - | - | - | - | - | - | - | -
COc1cc(Cl)cc(/C=N\NC(=O)c2ccc3c(c2)OCO3)c1O | 99 | 0 | 0 | - | 0 | 97 | 134 | 0 | 76 | 0 | 23 | 0
O=C(C[C@H]1C[C@@H]2c3cc(NC(=O)c4ccc5c(c4)OCO5)ccc3O[C@@H]2[C@H](CO)O1)NC1CCCCC1 | - | - | 0 | - | - | - | - | - | - | - | - | -
Cc1ccc(S(=O)(=O)Nc2ccc3c(c2)C(=O)N([C@@H](C)CO)C[C@H](C)[C@@H](CN(C)C(=O)Nc2ccccc2)OCCCC[C@H](C)O3)cc1 | - | - | 0 | - | - | - | - | - | - | - | - | -
Cc1cccc2cc(C#N)c(SCC(=O)Nc3ccccc3N3CCOCC3)nc12 | 0 | 0 | - | 0 | 4.9 | 36 | 0 | 0 | 0 | - | - | - | aDG glyco conf=0
Cc1cc(/C=C(/C#N)c2nc3ccccc3[nH]2)c(C)n1-c1ccccc1C(=O)O | 0 | 0 | 0 | 0 | 0 | 54.7 | 74.9 | 0 | 50.8 | - | - | -
CC(=O)c1c(C)oc2ccc(NS(=O)(=O)c3ccc(C)cc3)cc12 | 0 | 0 | 0 | 0 | 0 | 0 | - | - | - | - | - | -
COc1ccc(-c2cnc3c(c2)C(=O)N([C@H](C)CO)C[C@@H](C)[C@H](CN(C)C(=O)C2CC2)O3)cc1 | - | - | 0 | - | - | - | - | - | - | - | - | -
